This is an account of results in ChEMBL document CHEMBL1933039, “6-alkylsalicylates are selective Tip60 inhibitors and target the acetyl-CoA binding site” (Eur J Med Chem, 2012).

The target of assay [1] is Histone acetyltransferase KAT5 (Homo sapiens) (UniProt Q92993). As to the kind of experiment: Inhibition of Tip60-mediated histone H3 acetylation in human HeLa nuclear extracts at 50 uM after 15 mins by ELISA. Summed up:
(§1)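 HeLa nuclear extract (Dignam method) at 2.5 µg/mL final protein as enzyme source. Biotinylated H3 (aa 1–21) or H4 (aa 2–24) peptide immobilized on streptavidin. Reaction run 15 min in 50 mM HEPES pH 7.4, 0.01% Triton X-100, 0.1 mM EDTA, BSA, 1 mM DTT. Anti-acetyl-lysine ELISA readout. Triplicates, normalized to no-inhibitor and no-enzyme controls.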

Assay [2] has the same target. As to the kind of experiment: Inhibition of Tip60-mediated histone H3 acetylation in human HeLa nuclear extracts at 200 uM after 15 mins by ELISA. Summed up: as §1
Assay [3] has the same target. As to the kind of experiment: Inhibition of Tip60-mediated histone H4 acetylation in human HeLa nuclear extracts at 200 uM after 15 mins by ELISA. Summed up: as §1
Assay [4] has as its target T1, Histone acetyltransferase KAT8 (Homo sapiens, UniProt Q9H7Z6).
T1 sequence (Q9H7Z6 whole entry): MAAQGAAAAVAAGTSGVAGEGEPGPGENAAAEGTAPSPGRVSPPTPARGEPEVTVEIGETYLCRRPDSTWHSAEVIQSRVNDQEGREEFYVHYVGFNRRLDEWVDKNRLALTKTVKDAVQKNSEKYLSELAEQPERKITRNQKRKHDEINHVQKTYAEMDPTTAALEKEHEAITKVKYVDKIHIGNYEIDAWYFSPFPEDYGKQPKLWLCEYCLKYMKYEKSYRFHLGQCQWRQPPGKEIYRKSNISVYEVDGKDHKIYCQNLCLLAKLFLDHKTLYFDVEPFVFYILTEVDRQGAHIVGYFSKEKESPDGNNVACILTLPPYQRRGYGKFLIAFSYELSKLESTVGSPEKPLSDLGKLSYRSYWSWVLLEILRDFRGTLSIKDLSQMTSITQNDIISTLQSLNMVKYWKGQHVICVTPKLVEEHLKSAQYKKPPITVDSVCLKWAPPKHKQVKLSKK
As to the kind of experiment: Inhibition of human MOF expressed in Escherichia coli BL21(DE3) cells using [14C]AC-CoA and histone H4 as substrate after 5 mins by scintillation counting.

Assay [5] has as its target Histone acetyltransferase KAT5 (Rattus norvegicus) (UniProt Q99MK2). As to the kind of experiment: Inhibition of Tip60-mediated histone H3 acetylation in rat brain extracts at 30 uM after 15 mins by ELISA.
In assay [6] the target is Histone acetyltransferase p300 (Homo sapiens) (UniProt Q09472). As to the kind of experiment: Inhibition of human recombinant His-tagged p300 HAT domain expressed in Escherichia coli BL21(DE3) cells using [14C][…] and histone H4 as substrate at >200 uM after 5 mins by scintillation counting.
For assay [7], the target named is Histone acetyltransferase KAT2B (Homo sapiens) (UniProt Q92831). As to the kind of experiment: Inhibition of human recombinant His-tagged PCAF HAT domain expressed in Escherichia coli BL21(DE3) cells using [14C][…] and histone H3 as substrate at >200 uM after 3.5 mins by scintillation counting.
The target in assay [8] is Histone acetyltransferase KAT5 (Homo sapiens) (UniProt Q92993). As to the kind of experiment: Inhibition of His-tagged human recombinant Tip60 expressed in Escherichia coli BL21(DE3) cells using [14C][…] and histone H4 as substrate at 200 uM after 5 mins by scintillation counting. Summed up:
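Single-point screen at 200 µM inhibitor: 100 nM Tip60, 10 µM [14C]Ac-CoA, 100 µM H4-20 peptide in 50 mM HEPES pH 8.0, 0.1 mM EDTA, BSA, 1 mM DTT, 0.1% Triton X-100, 2% DMSO. Components equilibrated 5 min at 30 °C before enzyme start. Products spotted on P81 paper, washed with bicarbonate, counted by scintillation. No-enzyme background subtracted.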

Assay [9] has the same target.
The target in assay [10] is Histone acetyltransferase p300 (Homo sapiens) (UniProt Q09472). As to the kind of experiment: Inhibition of human recombinant His-tagged p300 HAT domain expressed in Escherichia coli BL21(DE3) cells using [14C][…] and histone H4 as substrate at 200 uM after 5 mins by scintillation counting. Summed up:
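Single-point screen at 200 µM inhibitor: 5 nM p300, 10 µM [14C]Ac-CoA, 100 µM H4-20 peptide in 50 mM HEPES pH 8.0, EDTA, BSA, DTT, Triton X-100, 2% DMSO, 30 °C. Enzyme-initiated after 5 min equilibration. Radioactivity on P81 paper counted. No-enzyme background subtracted.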

For assay [11], the target named is Histone acetyltransferase KAT5 (Rattus norvegicus) (UniProt Q99MK2). As to the kind of experiment: Inhibition of Tip60-mediated histone H3 acetylation in rat brain extracts at 30 uM after 15 mins by ELISA. It is filed as tissue-based. Summed up:
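Rat brain-region nuclear extracts (Dignam method) at 40 µg/mL final protein. Inhibitor at 30 µM. Histone peptide immobilized via streptavidin, 15 min reaction in HEPES pH 7.4 buffer, anti-acetyl-lysine ELISA. Triplicates for each of two animals. Blank values subtracted.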

The target in assay [12] is Histone acetyltransferase KAT5 (Homo sapiens) (UniProt Q92993). The source holds these as a separate data set.
Assay [13] deals with Histone acetyltransferase KAT2B (Homo sapiens) (UniProt Q92831). As to the kind of experiment: Inhibition of human recombinant His-tagged PCAF HAT domain expressed in Escherichia coli BL21(DE3) cells using [14C][…] and histone H3 as substrate at 200 uM after 5 mins by scintillation counting.
For assay [14], the target named is Histone acetyltransferase KAT5 (Homo sapiens) (UniProt Q92993). As to the kind of experiment: Inhibition of Tip60-mediated histone H4 acetylation in human HeLa nuclear extracts at 50 uM after 15 mins by ELISA. Summed up:
as §1

Calls of active or inactive are those of the source. No cut-off for these calls is given here.

Histone acetyltransferase KAT2B (Homo sapiens), sequence (Q92831 whole entry, looked up, the tested form may be a part): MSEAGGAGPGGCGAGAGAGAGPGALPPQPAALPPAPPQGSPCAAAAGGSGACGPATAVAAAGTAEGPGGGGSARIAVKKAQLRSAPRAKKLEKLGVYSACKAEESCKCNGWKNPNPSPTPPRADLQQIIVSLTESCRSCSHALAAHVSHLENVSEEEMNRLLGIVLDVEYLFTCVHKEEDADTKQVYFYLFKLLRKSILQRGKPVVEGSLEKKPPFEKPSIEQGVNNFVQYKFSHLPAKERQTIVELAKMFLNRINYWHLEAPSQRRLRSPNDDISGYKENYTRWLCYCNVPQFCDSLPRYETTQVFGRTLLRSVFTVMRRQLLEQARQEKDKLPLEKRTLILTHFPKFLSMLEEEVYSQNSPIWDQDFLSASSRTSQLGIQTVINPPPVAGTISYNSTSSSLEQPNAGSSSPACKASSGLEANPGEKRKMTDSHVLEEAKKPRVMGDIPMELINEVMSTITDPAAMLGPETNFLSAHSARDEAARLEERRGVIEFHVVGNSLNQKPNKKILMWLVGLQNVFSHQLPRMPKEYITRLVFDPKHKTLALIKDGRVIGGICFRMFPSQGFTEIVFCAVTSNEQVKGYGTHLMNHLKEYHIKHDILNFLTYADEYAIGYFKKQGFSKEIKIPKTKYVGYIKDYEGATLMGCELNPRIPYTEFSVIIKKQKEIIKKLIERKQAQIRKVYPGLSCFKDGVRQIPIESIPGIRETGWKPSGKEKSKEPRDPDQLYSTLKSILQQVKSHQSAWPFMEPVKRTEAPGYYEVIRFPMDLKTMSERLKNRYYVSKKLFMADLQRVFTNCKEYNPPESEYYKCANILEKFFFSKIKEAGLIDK
Histone acetyltransferase KAT5 (Homo sapiens), sequence (Q92993 whole entry, looked up, the tested form may be a part): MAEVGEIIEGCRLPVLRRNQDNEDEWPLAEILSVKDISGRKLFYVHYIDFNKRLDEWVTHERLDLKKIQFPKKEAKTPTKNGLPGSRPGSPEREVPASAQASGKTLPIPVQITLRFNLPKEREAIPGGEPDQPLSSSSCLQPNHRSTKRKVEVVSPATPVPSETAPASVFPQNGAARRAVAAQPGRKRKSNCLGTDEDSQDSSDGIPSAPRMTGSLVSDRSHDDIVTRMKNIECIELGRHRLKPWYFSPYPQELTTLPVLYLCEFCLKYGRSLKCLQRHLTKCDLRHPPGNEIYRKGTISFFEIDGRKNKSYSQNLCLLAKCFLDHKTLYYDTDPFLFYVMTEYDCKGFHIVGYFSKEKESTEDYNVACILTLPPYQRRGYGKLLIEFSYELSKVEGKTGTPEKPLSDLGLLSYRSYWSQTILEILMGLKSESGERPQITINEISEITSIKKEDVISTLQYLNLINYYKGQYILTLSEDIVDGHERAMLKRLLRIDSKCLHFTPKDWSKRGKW
Histone acetyltransferase p300 (Homo sapiens), sequence (Q09472 whole entry, the tested form may be a part): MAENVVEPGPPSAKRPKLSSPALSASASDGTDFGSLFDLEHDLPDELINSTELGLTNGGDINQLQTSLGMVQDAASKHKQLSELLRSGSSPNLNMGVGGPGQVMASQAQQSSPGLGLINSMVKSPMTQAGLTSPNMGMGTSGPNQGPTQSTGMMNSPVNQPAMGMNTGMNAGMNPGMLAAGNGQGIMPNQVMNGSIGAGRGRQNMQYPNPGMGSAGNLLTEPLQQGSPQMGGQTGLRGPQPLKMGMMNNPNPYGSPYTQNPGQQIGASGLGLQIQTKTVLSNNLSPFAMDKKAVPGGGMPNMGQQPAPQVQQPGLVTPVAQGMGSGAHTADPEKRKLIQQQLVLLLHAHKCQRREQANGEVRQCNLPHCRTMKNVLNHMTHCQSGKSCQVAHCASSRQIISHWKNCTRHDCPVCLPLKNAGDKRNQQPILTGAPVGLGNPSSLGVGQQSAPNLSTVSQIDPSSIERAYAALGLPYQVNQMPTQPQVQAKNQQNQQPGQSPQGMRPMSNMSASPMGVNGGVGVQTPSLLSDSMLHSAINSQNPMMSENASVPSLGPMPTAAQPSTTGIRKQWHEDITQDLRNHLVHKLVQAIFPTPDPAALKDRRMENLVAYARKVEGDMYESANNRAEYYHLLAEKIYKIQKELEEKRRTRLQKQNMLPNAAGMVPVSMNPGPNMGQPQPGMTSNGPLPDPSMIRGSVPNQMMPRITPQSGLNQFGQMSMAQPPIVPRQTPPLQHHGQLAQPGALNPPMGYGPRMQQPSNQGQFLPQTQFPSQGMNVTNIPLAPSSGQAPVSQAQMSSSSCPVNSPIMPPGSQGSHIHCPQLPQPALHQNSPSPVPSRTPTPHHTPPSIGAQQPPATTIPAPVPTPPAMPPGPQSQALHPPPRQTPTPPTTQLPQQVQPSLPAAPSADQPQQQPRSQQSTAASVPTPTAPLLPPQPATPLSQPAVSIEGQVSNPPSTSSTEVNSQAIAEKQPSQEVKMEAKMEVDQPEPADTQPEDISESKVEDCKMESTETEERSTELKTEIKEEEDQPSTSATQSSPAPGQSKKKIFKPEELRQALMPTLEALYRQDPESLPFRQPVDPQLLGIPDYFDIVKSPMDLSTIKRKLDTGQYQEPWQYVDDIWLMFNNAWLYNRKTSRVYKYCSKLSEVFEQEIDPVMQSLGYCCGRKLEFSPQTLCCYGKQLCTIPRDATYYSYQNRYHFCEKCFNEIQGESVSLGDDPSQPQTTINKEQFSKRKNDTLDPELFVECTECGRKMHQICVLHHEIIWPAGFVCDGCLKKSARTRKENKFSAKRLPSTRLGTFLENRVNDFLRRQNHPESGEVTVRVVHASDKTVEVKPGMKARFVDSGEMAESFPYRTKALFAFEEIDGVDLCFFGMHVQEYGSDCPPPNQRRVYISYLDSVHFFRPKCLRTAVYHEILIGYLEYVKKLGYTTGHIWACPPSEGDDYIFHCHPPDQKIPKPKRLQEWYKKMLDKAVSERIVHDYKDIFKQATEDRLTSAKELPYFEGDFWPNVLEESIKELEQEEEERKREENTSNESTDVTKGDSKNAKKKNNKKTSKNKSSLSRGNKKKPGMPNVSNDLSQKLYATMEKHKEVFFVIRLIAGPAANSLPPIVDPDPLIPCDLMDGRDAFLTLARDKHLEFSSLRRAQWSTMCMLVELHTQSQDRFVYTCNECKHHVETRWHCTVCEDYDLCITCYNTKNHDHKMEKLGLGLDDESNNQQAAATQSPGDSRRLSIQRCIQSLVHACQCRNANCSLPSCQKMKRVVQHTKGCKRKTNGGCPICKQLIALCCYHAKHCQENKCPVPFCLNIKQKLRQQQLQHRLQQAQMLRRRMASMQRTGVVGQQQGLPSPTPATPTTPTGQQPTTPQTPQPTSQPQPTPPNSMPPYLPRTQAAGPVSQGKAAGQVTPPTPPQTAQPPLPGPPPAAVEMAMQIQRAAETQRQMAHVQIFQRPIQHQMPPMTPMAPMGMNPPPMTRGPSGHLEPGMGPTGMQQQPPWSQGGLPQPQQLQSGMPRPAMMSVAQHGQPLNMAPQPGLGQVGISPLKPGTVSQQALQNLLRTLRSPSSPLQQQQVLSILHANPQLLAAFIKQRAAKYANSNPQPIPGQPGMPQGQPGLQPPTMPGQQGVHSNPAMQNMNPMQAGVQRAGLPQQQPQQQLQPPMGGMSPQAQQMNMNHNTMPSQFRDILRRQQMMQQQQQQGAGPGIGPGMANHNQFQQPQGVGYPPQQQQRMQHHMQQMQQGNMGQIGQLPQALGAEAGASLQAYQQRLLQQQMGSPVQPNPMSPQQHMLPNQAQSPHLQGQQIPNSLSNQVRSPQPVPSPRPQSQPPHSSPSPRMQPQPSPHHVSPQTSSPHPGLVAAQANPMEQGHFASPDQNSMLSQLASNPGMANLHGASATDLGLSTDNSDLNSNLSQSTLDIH
Histone acetyltransferase KAT5 (Rattus norvegicus), sequence (Q99MK2 whole entry, the tested form may be a part): as the sequence (Q92993 whole entry, looked up, the tested form may be a part) above, with A175S counted along it

For the compound `CCCCCCCOc1ccc(CCc2cccc(O)c2C(=O)O)cc1C(C)=O`, the inhibition result in assay [1] is “Active”. In addition, the inhibition in [2] and in [3] was > 50% throughout.

As to `CCCCCCCCCCCCCCCc1ccccc1C(=O)O`, the inhibition in assay [2] and in assay [3] was > 50% in each case.

Turning to `CCCCCCCc1ccc(CCc2cc(O)cc(O)c2C(=O)O)cc1`, the inhibition entry in assay [1] was “Active”.

As for `CCCCCCCc1ccc(CCc2cccc(O)c2C(=O)O)cc1`, the IC50 in [4] is 47 µM. In addition, the inhibition entry in [1], in assay [5] and in [11] was “Active” throughout. Besides, the inhibition was 30% in assay [6]; 3% in assay [7]; 88% in assay [8]; > 50% in assay [2]; < 35% in assay [10]; < 35% in assay [13]. Also, the inhibition in assay [3] was > 50%. Besides, the figures for the Kii in assay [9] and in assay [12] were 572 µM and 78 µM, respectively.

As for `CCCCCCCCCCCCCCCc1cc(O)cc(O)c1C(=O)O`, the inhibition result in [1] is “Active”. For the same compound, the inhibition in [8] was > 76%; in [2], > 50%; in [10], < 35%; in [13], < 35%; in assay [3], > 50%.

Regarding `C=CC/C=C\C/C=C\CCCCCCCc1cccc(O)c1C(=O)O`, the inhibition result in [1], in [14], in assay [5] and in [11] was “Active” in each case. Besides, the inhibition in assay [6] is 40%; in [8], > 76%; in assay [2] it was > 50%; in assay [10] it was < 20%; in assay [13] it was < 20%; in assay [3], > 50%.

Turning to `CCCCCOc1ccc(CCc2cccc(O)c2C(=O)O)cc1C(C)=O`, the inhibition in assay [8] was > 76%; in assay [2], > 50%; in assay [10], < 35%; in assay [13], < 35%; in [3], > 50%.

Turning to `COCCOc1ccc(CCc2cccc(O)c2C(=O)O)cc1`, the inhibition entry in assay [8] was “Active”.

In the case of `CCCCCOc1ccc(/C=C\c2cccc(O)c2C(=O)O)cc1`, the inhibition result in [14] is “Active”. The inhibition in [2] and in assay [3] was > 50% each time.

Turning to `CC(C)CCCC(C)CCOc1ccc(CCc2cccc(O)c2C(=O)O)cc1` (stereo unspecified), the inhibition result in assay [1] was “Active”. In addition, the inhibition is > 76% in assay [8]; > 50% in [2]; < 35% in [10]; < 35% in assay [13]; > 50% in [3].

With `CCCCCCCCCCc1cccc(O)c1C(=O)O`, the inhibition result in assay [1] and in assay [14] was “Active” in each case. Moreover, the inhibition is > 76% in [8]; > 50% in assay [2]; < 35% in assay [10]; < 35% in assay [13]; > 50% in assay [3].

As for `CCCCCCCCCCCCCC#Cc1ccccc1C(=O)OC`, the inhibition in assay [2] and in [3] was > 50% each time.

For the compound `CCCCCCCCCCc1cc(O)cc(O)c1C(=O)O`, the inhibition is > 76% in [8]; > 50% in assay [2]; < 35% in assay [10]; < 35% in assay [13]; > 50% in assay [3].

With `CCCCCCCCCCCCCCOc1ccc(CCc2cccc(O)c2C(=O)O)cc1`, the inhibition result in assay [14] is “Active”. For the same compound, the inhibition in [2] and in assay [3] was > 50% each time.

As for `CCCCCOc1ccc(CCc2cccc(O)c2C(=O)O)cc1`, the inhibition entry in assay [14] was “Active”. Also, the inhibition in [2] and in assay [3] was > 50% each time.

Consider `CCCCCOc1ccc(CCc2cccc(O)c2C(=O)O)cc1C(C)O` (stereo unspecified), for which the inhibition result in [8] was “Active”.
